Measurements from ChEMBL document CHEMBL3994569, “Synthesis, anti-varicella-zoster virus and anti-cytomegalovirus activity of quinazoline-2,4-diones containing isoxazolidine and phosphonate substructures” (Eur J Med Chem, 2017).

Legend:
CCRF-CEM = test: Anti-proliferative activity against human CEM cells measured after 72 hrs by coulter counter method; format: ADME, cell-based
Procedure, shortened: (§1)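 Cells at 300,000–500,000 cells/mL, combined 1:1 by volume with compound dilutions, incubated at 37 °C: L1210 for two days, CEM for three days, HeLa for four days. Cells counted by Coulter counter.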

L1210 = test: Anti-proliferative activity against mouse L1210 cells measured after 48 hrs by coulter counter method; format: ADME, cell-based; procedure, shortened: as §1
Human alphaherpesvirus 3 [1] = test: Antiviral activity against thymidine kinase expressing Varicella-Zoster virus OKA infected in HEL cells assessed as reduction in virus plaque formation; format: functional, cell-based, strain Oka vaccine
Procedure, shortened: (§2)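 Confluent HEL fibroblast cultures were infected with VZV at an input of 100 PFU and incubated with varying compound concentrations. Plaques were counted once plaque formation was complete in untreated infected controls.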

Cytomegalovirus [2] = test: Antiviral activity against Cytomegalovirus Davis infected in HEL cells assessed as reduction in virus plaque formation; format: functional, cell-based
Procedure, shortened: (§3)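 Confluent HEL fibroblast cultures infected with 100 PFU of HCMV and kept with varying compound concentrations. Plaques scored once plaque formation was complete in untreated infected controls.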

HEL [3] = test: Cytotoxicity against HEL cells infected with Varicella-Zoster virus assessed as growth inhibition; format: cell-based; settings: human, hel
Cytomegalovirus [4] = test: Antiviral activity against Cytomegalovirus AD169 infected in HEL cells assessed as reduction in virus plaque formation; format: functional, cell-based; procedure, shortened: as §3
Human alphaherpesvirus 3 [5] = test: Antiviral activity against thymidine kinase deficient Varicella-Zoster virus 07-1 infected in HEL cells assessed as reduction in virus plaque formation; format: functional, cell-based; procedure, shortened: as §2
HeLa [6] = test: Anti-proliferative activity against human HeLa cells measured after 72 hrs by coulter counter method; format: ADME, cell-based
[7] = (§4) Cytotoxicity against HEL cells infected with Varicella-Zoster virus assessed as alteration in cell morphology by microscopic method; format: cell-based; settings: human, HEL cells infected with Varicella-Zoster virus
Procedure, shortened: (§5)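 In the HEL cultures used for the antiviral assays, cell morphology was examined microscopically across varying compound concentrations. MCC is the minimum concentration causing a microscopically detectable alteration of cell morphology.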

[8] = (§6) Cytotoxicity against HEL cells infected with Cytomegalovirus assessed as alteration in cell morphology by microscopic method; format: cell-based; settings: human, HEL cells infected with Cytomegalovirus; procedure, shortened: as §5
HeLa [9] = test: Anti-proliferative activity against human HeLa cells measured after 4 days by coulter counter method; format: ADME, cell-based; procedure, shortened: as §1
HMEC-1 = test: Anti-proliferative activity against HMEC1 cells by coulter counter method; format: ADME, cell-based, Homo sapiens
Procedure, shortened: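 HMEC-1 cells at 300,000–500,000 cells/mL, mixed 1:1 by volume with serial dilutions of test compound, incubated at 37 °C. Cell number counted by Coulter counter.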

HEL [10] = test: as §4; format: cell-based; settings: human, hel; procedure, shortened: as §5
HEL [11] = test: as §6; format: cell-based; settings: human, hel; procedure, shortened: as §5
HEL [12] = test: Cytotoxicity against HEL cells infected with Cytomegalovirus assessed as growth inhibition; format: cell-based; settings: human
Human alphaherpesvirus 1 [13] = test: Antiviral activity against Herpes simplex virus 1 KOS infected in HEL cells assessed as reduction in virus-induced cytopathogenicity; format: functional, cell-based; settings: Human alphaherpesvirus 1, KOS
Procedure, shortened: (§7)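 Confluent HEL fibroblast monolayers were infected with 100 CCID50 of virus and incubated with varying concentrations of compound. Cytopathicity was scored once it was complete in untreated infected controls.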

Human adenovirus 2 = test: Antiviral activity against Human adenovirus 2 infected in HEL cells assessed as reduction in virus-induced cytopathogenicity; format: functional, cell-based; settings: Human mastadenovirus C; procedure, shortened: as §7
Human alphaherpesvirus 2 = test: Antiviral activity against Herpes simplex virus 2 G infected in HEL cells assessed as reduction in virus-induced cytopathogenicity; format: functional, cell-based; settings: Human alphaherpesvirus 2, strain G
[14] = Cytotoxicity against virus infected HEL cells assessed as alteration in cell morphology by microscopic method; format: cell-based; settings: human; procedure, shortened: as §5
Human alphaherpesvirus 1 [15] = test: Antiviral activity against thymidine kinase-deficient acyclovir-resistant Herpes simplex virus 1 KOS infected in HEL cells assessed as reduction in virus-induced cytopathogenicity; format: functional, cell-based; settings: Human alphaherpesvirus 1, KOS; procedure, shortened: as §7
[16] = Human alphaherpesvirus 3, strain Oka vaccine, HEL
[17] = Human betaherpesvirus 5, Davis, HEL
[18] = Human betaherpesvirus 5, AD169, HEL
[19] = Human alphaherpesvirus 3, 07-1, HEL

| Structure (SMILES) | IC50 (CCRF-CEM; Homo sapiens, CCRF-CEM, 72 h) [µM] | IC50 (L1210; Mus musculus, L1210, 48 h) [µM] | EC50 (Human alphaherpesvirus 3 [1]; [16]) [µM] | EC50 (Cytomegalovirus [2]; [17]) [µM] | CC50 (HEL [3]) [µM] | EC50 (Cytomegalovirus [4]; [18]) [µM] | EC50 (Human alphaherpesvirus 3 [5]; [19]) [µM] | MCC [7] [µM] | MCC [8] [µM] | IC50 (HeLa [9]; Homo sapiens, HeLa, 96 h) [µM] | IC50 (HMEC-1; Homo sapiens, HMEC-1) [µM] | other results |
| --- | --- | --- | --- | --- | --- | --- | --- | --- | --- | --- | --- | --- |
| CCOP(=O)(OCC)[C@@H]1C[C@@H](Cn2c(=O)n(C(=O)c3ccccc3)c(=O)c3ccccc32)ON1C | 70 | ≥ 159 | 7.5 | > 100 | > 100 | > 100 | 13.7 | ≥ 100 | 100 |  |  | IC50 (HeLa [6]): 96 µM |
| CCOP(=O)(OCC)[C@@H]1C[C@@H](Cn2ccc(=O)n(C(=O)c3ccccc3)c2=O)ON1C | > 200 | > 200 | 83.6 | > 100 |  | > 100 | > 100 | > 100 | 100 |  |  | IC50 (HeLa [6]): > 200 µM |
| CCOP(=O)(OCC)[C@H]1C[C@@H](Cn2c(=O)n(C(=O)c3ccccc3)c(=O)c3ccccc32)ON1C | 74 | > 200 | 7.7 | > 100 |  | > 100 | 10.9 | > 100 | 100 |  |  | IC50 (HeLa [6]): > 200 µM |
| CCOP(=O)(OCC)[C@H]1C[C@@H](Cn2ccc(=O)n(C(=O)c3ccccc3)c2=O)ON1C | > 200 | > 200 | 65.7 | > 100 |  | > 100 | 88.4 | > 100 | 100 |  |  | IC50 (HeLa [6]): > 200 µM |
| CCOP(=O)(OCC)C1CC(Cn2c(=O)n(C(=O)c3ccc(F)cc3)c(=O)c3ccccc32)ON1Cc1ccccc1 (mixture of isomers) | 132 | 105 | 7.4 | > 20 | 12.3 | > 20 | 7.6 | 100 | 20 | > 250 |  |  |
| CCOP(=O)(OCC)C1CC(Cn2c(=O)n(C(=O)c3ccccc3F)c(=O)c3ccccc32)ON1Cc1ccccc1 (mixture of isomers) | 158 | 155 | 16.7 | > 20 | 21.4 | > 20 | 20 | 100 | 100 | ≥ 250 | > 250 |  |
| CCOP(=O)(OCC)C1CC(Cn2c(=O)n(C(=O)c3cccc(F)c3)c(=O)c3ccccc32)ON1C (mixture of isomers) |  | > 250 | 7.8 | > 100 | 30 | > 100 | 21.4 | > 100 | 100 | > 250 |  |  |
| CCOP(=O)(OCC)C1CC(Cn2c(=O)n(C(=O)c3cccc(F)c3)c(=O)c3ccccc32)ON1Cc1ccccc1 (mixture of isomers) | 166 | 185 | 6 | > 20 | 19.3 | > 20 | 8.5 | 100 | 100 |  | > 250 |  |
| CCOP(=O)(OCC)C1CC(Cn2c(=O)n(Cc3cccc(F)c3)c(=O)c3ccccc32)ON1C (mixture of isomers) | 77 | 118 | 7 | 44.7 | 36.8 | > 20 | 27.1 | ≥ 100 | 100 | 86 | 149 |  |
| CCOP(=O)(OCC)C1CC(Cn2c(=O)n(Cc3ccc(F)cc3)c(=O)c3ccccc32)ON1Cc1ccccc1 (mixture of isomers; cis) | 17 | 19 | > 4 |  |  | > 4 | > 4 |  |  | 17 | 27 | EC50 (Cytomegalovirus [2]): > 4 µM; MCC (HEL [10]): 20 µM; MCC (HEL [11]): 20 µM |
| CCOP(=O)(OCC)C1CC(Cn2c(=O)n(Cc3cccc(F)c3)c(=O)c3ccccc32)ON1Cc1ccccc1 (mixture of isomers; cis) |  |  | > 20 |  |  |  | > 20 | 100 |  | 73 |  | IC50 (CCRF-CEM; ccrf-cem): 49 µM; IC50 (L1210; l1210): 89 µM; EC50 (Cytomegalovirus [2]): > 20 µM; EC50 (Cytomegalovirus [4]): > 20 µM; MCC (HEL [11]): 20 µM; IC50 (HMEC-1; hmec-1): 204 µM |
| CCOP(=O)(OCC)C1CC(Cn2c(=O)n(Cc3ccccc3)c(=O)c3ccccc32)ON1Cc1ccccc1 (mixture of isomers; trans) |  |  |  |  |  |  |  |  |  |  |  | IC50 (CCRF-CEM; ccrf-cem): 15 µM; IC50 (L1210; l1210): 17 µM; EC50 (Human alphaherpesvirus 3 [1]): > 20 µM; EC50 (Cytomegalovirus [2]): 13.1 µM; EC50 (Cytomegalovirus [4]): ≥ 14.5 µM; EC50 (Human alphaherpesvirus 3 [5]): > 20 µM; CC50 (HEL [12]): 41.7 µM; IC50 (HeLa [9]; hela): 73 µM |
| CCOP(=O)(OCC)C1CC(Cn2c(=O)n(Cc3cccc(F)c3)c(=O)c3ccccc32)ON1Cc1ccccc1 (mixture of isomers; trans) |  |  |  |  |  |  |  |  |  |  |  | IC50 (CCRF-CEM; ccrf-cem): 17 µM; IC50 (L1210; l1210): 17 µM; EC50 (Cytomegalovirus [2]): 8.94 µM; EC50 (Cytomegalovirus [4]): 9.9 µM; EC50 (Human alphaherpesvirus 3 [5]): 20 µM; CC50 (HEL [12]): 20.8 µM; MCC (HEL [11]): 100 µM; IC50 (HeLa [9]; hela): 63 µM; IC50 (HMEC-1; hmec-1): 28 µM |
| CCOP(=O)(OCC)[C@H]1C[C@@H](Cn2c(=O)n(C(=O)c3ccccc3)c(=O)c3ccccc32)ON1Cc1ccccc1 (relative stereo) |  | 155 | 8.5 | > 20 | 16.3 | > 20 | 10.8 | 100 | 100 |  | > 250 |  |
| CCOP(=O)(OCC)[C@@H]1C[C@@H](Cn2c(=O)n(C(=O)c3cccc(F)c3)c(=O)c3ccccc32)ON1Cc1ccccc1 (relative stereo) | 224 | 170 | 8.7 | > 20 | 9.8 | > 20 | 8.5 | 100 | 20 | > 250 | > 250 |  |
| CCOP(=O)(OCC)[C@@H]1C[C@@H](Cn2c(=O)n(C(=O)c3ccc(F)cc3)c(=O)c3ccccc32)ON1C (relative stereo) |  | > 250 | 6.9 | > 20 | 14.7 | > 20 | 10.7 | ≥ 100 | 100 |  |  | EC50 (Human alphaherpesvirus 1 [13]): 39 µM; EC50 (Human adenovirus 2): 17.5 µM; EC50 (Human alphaherpesvirus 2): 12 µM; MCC [14]: ≥ 100 µM; EC50 (Human alphaherpesvirus 1 [15]): 9 µM |
| CCOP(=O)(OCC)[C@@H]1C[C@@H](Cn2c(=O)n(C(=O)c3ccc(F)cc3)c(=O)c3ccccc32)ON1Cc1ccccc1 (relative stereo) | 170 | 123 | 7.5 | > 20 | 12.7 | > 20 | 8.3 | 100 | 20 |  | ≥ 250 |  |
| CCOP(=O)(OCC)[C@@H]1C[C@@H](Cn2c(=O)n(C(=O)c3cccc(F)c3)c(=O)c3ccccc32)ON1C (relative stereo) | > 250 | 228 | 16.7 | > 20 | 16.5 | > 20 | 15 | > 100 | 100 |  | > 250 |  |
| CCOP(=O)(OCC)[C@@H]1C[C@@H](Cn2c(=O)n(C(=O)c3ccccc3)c(=O)c3ccccc32)ON1Cc1ccccc1 (relative stereo) | ≥ 250 | 154 | 8.5 | > 20 | 28.9 | > 20 | > 20 | 100 | 100 | > 250 |  |  |
| Nc1nc2c(ncn2COCCO)c(=O)[nH]1 [ACYCLOVIR] |  |  |  |  |  |  |  | > 440 |  |  |  | MCC [14]: > 250 µM |
| Cc1cn([C@H]2C[C@H](F)[C@@H](CO)O2)c(=O)[nH]c1=O [ALOVUDINE] |  |  |  |  |  |  |  |  |  |  |  | EC50 (Human adenovirus 2): 10 µM; MCC [14]: > 250 µM |
| O=c1[nH]c(=O)n([C@H]2C[C@H](O)[C@@H](CO)O2)cc1/C=C/Br [BRIVUDINE] |  |  | 0.005 |  | 300 |  | 22.7 | > 300 |  |  |  | EC50 (Human alphaherpesvirus 2): 146 µM; MCC [14]: > 250 µM |
| Nc1nc(O)c2ncn(COC(CO)CO)c2n1 [GANCICLOVIR] |  |  |  | 6.5 |  | 14.9 |  |  | > 350 |  |  | EC50 (Human alphaherpesvirus 2): 0.055 µM; CC50 (HEL [12]): > 350 µM; MCC [14]: > 100 µM |
| NC(=O)c1ncn([C@@H]2O[C@H](CO)[C@@H](O)[C@H]2O)n1 [RIBAVIRIN] |  |  |  |  |  |  |  |  |  |  |  | MCC [14]: ≥ 250 µM |
| Nc1ccn([C@H]2CC[C@@H](CO)O2)c(=O)n1 [ZALCITABINE] |  |  |  |  |  |  |  |  |  |  |  | EC50 (Human adenovirus 2): 7.2 µM; MCC [14]: > 250 µM |
